Source: ChEMBL document CHEMBL1127463, “Heteroaryl-fused 2-phenylisothiazolone inhibitors of cartilage breakdown” (J Med Chem, 1994)

species: Bos taurus; test: In vitro inhibition of human recombinant IL-1-beta-induced breakdown of bovine cartilage in a cartilage organ culture assay; format: functional; details: not given
Method in brief: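 Bovine nasal septum cartilage discs (1 mm × 8 mm, cut in eighths) cultured in DMEM + 5% FCS with antibiotics, ± rh IL-1β 500 ng/mL ± drug (DMSO ≤1%) for 40 h at 37 °C. Released GAG measured by 1,9-dimethylmethylene blue against chondroitin sulfate standard, µg/mg wet weight. Eight replicates per group; dose response gives IC50 (µM).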

| IC50 [µM] | Compound |
| --- | --- |
| 12 | O=c1c2cccnc2sn1-c1ccc(F)cc1 |
| 8 | COC(=O)c1cccc(OC)c1-n1sc2ncccc2c1=O |
| > 30 | COc1ccc2cc([C@H](C)C(=O)O)ccc2c1 [NAPROXEN] |
| > 30 | O=C1CCN(c2ccccc2)N1 [PHENIDONE] |
| > 30 | CN(C)[C@@H]1C(O)=C(C(N)=O)C(=O)[C@@]2(O)C(O)=C3C(=O)c4c(O)cccc4[C@@](C)(O)[C@H]3C[C@@H]12 [TETRACYCLINE] |
| > 30 | COc1ccc2c(c1)c(CC(=O)O)c(C)n2C(=O)c1ccc(Cl)cc1 [INDOMETHACIN] |
| 25 | COC(=O)c1ccccc1-n1sc2ncccc2c1=O |
| 8.5 | O=c1c2cccnc2sn1-c1ccc(Cl)cc1 |

species: Bos taurus; test: Tested in vitro at 30 uM for its ability to inhibit the human recombinant IL-1-beta-induced breakdown of bovine cartilage in a cartilage organ culture assay; format: functional; details: Cartilage tissue
Method in brief: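 Cartilage organ culture screen at a single 30 µM concentration. Bovine nasal septum explants in DMEM/5% FCS with rh IL-1β 500 ng/mL, 40 h, 37 °C, 95% air/5% CO2. Proteoglycan breakdown read as GAG release by dimethylmethylene blue; 35SO4 uptake over a further 2 h used for viability. Eight replicates; percent inhibition.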

| Compound | inhibition [%] |
| --- | --- |
| COc1ccc(-n2sc3c(O)nc(O)nc3c2=O)cc1 | 49 |
| O=c1c2cccnc2sn1-c1ccccc1Cl | 0 |
| O=c1c2ccnc(Cl)c2sn1-c1ccccc1 | 38 |
| CS(=O)(=O)Nc1ccc(-n2sc3ncccc3c2=O)cc1 | 28 |
| COc1ccc(-n2sc3c(OC)nccc3c2=O)cc1 | 20 |
| O=c1c2cccnc2sn1-c1cccc([N+](=O)[O-])c1 | 37 |
| COc1nc(OC)c2sn(-c3ccc(C(F)(F)F)cc3)c(=O)c2n1 | 39 |
| O=c1c2cccnc2sn1-c1ccc(C(F)(F)F)cc1 | 17 |
| COC(=O)c1cccc(-n2sc3ncccc3c2=O)c1 | 35 |
| COc1cccc(OC)c1-n1sc2ncccc2c1=O | 40 |
| COc1nc(OC)c2sn(-c3ccccc3)c(=O)c2n1 | 40 |
| Nc1cccc(-n2sc3ncccc3c2=O)c1 | 34 |
| COc1ccc(-n2sc3c(OC)nc(OC)nc3c2=O)cc1 | 50 |
| COc1cc2c(=O)n(-c3ccccc3)sc2c(OC)n1 | 39 |
| O=c1c2cccnc2sn1-c1ccccn1 | 23 |
| N#Cc1ccc(-n2sc3ncccc3c2=O)cc1 | 40 |

target: Stromelysin-1 (Homo sapiens) (UniProt P08254); test: Tested for inhibition of stromelysin using [3H]transferrin, following pre-incubation with prostromelysin for 0 hr prior to activation by plasmin; details: concentration not given here
Sequence (P08254 whole entry, looked up): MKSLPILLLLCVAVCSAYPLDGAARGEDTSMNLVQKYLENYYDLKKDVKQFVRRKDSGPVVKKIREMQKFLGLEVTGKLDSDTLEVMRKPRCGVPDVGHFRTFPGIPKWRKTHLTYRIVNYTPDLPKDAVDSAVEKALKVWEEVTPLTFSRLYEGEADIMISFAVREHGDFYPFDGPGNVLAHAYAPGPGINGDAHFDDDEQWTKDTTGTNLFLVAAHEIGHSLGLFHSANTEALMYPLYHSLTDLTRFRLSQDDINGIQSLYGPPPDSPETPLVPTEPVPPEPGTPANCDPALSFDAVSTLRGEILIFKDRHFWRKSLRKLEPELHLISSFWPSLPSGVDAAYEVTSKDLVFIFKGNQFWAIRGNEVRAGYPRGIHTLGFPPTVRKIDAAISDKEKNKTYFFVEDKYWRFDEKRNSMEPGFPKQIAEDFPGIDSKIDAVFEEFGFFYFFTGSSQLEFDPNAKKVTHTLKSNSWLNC

| inhibition [%] | Compound |
| --- | --- |
| 51 | COc1ccc(OC)c(-n2sc3ncccc3c2=O)c1 |
| 45 | COc1ccc(-n2sc3ncccc3c2=O)c(OC)c1 |

target: Stromelysin-1 (Homo sapiens) (UniProt P08254); test: Tested for inhibition of stromelysin using [3H]transferrin, following pre-incubation with prostromelysin for 3 hr prior to activation by plasmin; details: concentration not given here

| inhibition [%] | Compound |
| --- | --- |
| 68 | COc1ccc(OC)c(-n2sc3ncccc3c2=O)c1 |
| 65 | COc1ccc(-n2sc3ncccc3c2=O)c(OC)c1 |
